The values that follow come from ChEMBL document CHEMBL5257020, “Discovery of a 9-mer Cationic Peptide (LTX-315) as a Potential First in Class Oncolytic Peptide” (J Med Chem, 2016).

The nature of data set [1]: Stability in pooled and cryopreserved rat hepatocytes assessed as intrinsic clearance measured per 10^6 cells at 1 uM measured for 90 mins by LC-MS/MS analysis. The data set is classed as ADME, cell-based, Hepatocyte. To be noted: read-out: CLH. The procedure, abridged:
(§1)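 Pooled cryopreserved hepatocytes at 0.5 million cells/mL, incubated at about 37 °C with 1 μM initial peptide. Supernatant after centrifugation analysed by LC–MS/MS (MRM) using a D-Trp7,9,10-substance P internal standard. Peak height was referenced to time zero, and t1/2 = −0.693/slope of ln concentration vs time. Clint = 0.693/t1/2 × Vinc per million cells. Testosterone, midazolam and 4-methylumbelliferone were the positive controls. Duplicates; mean of two experiments.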

For data set [2], the target named is T1, Cytochrome P450 2C19 (Homo sapiens, UniProt P33261). Briefly: Inhibition of CYP2C19 in human liver microsomes using (S)-mephenytoin as substrate assessed as reduction in substrate hydroxylation incubated for 30 mins in presence of beta-NADPH measured by LC-MS/MS analysis. The data set is classed as ADME, Microsome. The essentials: (§2)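 Pooled human liver microsomes (50 donors) in 100 mM phosphate, pH 7.4, with 2 mM β-NADPH. Protein 0.1 mg/mL (2A6, 2C8, 2C9, 2E1, 3A4) or 0.3 mg/mL (1A2, 2B6, 2C19, 2D6). Test article 0–100 μM final, preincubated ~37 °C 5 or 30 min before isoform-selective substrate. Quenched in methanol with internal standard. Metabolite measured by LC–MS/MS against standard curve. Duplicates, with selective inhibitor positive controls.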
T1 sequence (P33261 whole entry, canonical isoform): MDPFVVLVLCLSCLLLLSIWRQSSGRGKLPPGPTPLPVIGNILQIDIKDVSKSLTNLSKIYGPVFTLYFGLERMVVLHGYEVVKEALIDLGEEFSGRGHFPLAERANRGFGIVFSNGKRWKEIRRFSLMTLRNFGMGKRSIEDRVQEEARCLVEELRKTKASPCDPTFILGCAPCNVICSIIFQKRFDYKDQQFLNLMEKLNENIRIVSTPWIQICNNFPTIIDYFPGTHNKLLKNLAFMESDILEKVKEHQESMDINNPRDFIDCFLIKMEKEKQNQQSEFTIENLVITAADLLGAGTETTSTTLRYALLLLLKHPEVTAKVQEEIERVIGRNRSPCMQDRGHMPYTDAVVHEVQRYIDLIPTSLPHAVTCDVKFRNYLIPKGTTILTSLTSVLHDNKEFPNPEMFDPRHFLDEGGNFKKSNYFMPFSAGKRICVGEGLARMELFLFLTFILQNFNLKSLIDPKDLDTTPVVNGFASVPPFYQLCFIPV

In data set [3] the target is Cytochrome P450 2C9 (Homo sapiens, UniProt P11712). Briefly: Inhibition of CYP2C9 in human liver microsomes using diclofenac as substrate assessed as reduction in substrate hydroxylation incubated for 30 mins in presence of beta-NADPH measured by LC-MS/MS analysis. The data set is classed as ADME, Microsome. The essentials: as §2
Cytochrome P450 2C9, sequence (P11712 whole entry): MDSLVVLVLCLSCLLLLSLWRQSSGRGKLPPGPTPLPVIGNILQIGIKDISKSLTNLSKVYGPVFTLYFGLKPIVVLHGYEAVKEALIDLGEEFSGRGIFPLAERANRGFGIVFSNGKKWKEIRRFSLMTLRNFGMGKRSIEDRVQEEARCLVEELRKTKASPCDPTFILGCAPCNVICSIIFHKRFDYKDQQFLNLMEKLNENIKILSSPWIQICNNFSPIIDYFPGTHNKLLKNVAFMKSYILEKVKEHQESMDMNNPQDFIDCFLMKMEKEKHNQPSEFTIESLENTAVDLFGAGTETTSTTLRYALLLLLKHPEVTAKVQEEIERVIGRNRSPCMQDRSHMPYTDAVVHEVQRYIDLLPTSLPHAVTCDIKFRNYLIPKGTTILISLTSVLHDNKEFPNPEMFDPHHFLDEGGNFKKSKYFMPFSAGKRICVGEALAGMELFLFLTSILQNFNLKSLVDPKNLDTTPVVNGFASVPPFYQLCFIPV
On the technique in general: Liver microsomes are vesicles of endoplasmic reticulum, rich in cytochrome P450 enzymes.

Data set [4] addresses T2, Cytochrome P450 2A6 (Homo sapiens, UniProt P11509). In words: Inhibition of CYP2A6 in human liver microsomes using coumarin as substrate assessed as reduction in substrate hydroxylation incubated for 30 mins in presence of beta-NADPH measured by LC-MS/MS analysis. Type of data set: ADME, Microsome. The essentials:
as §2

In data set [5] the target is T3, Cytochrome P450 3A4 (Homo sapiens, UniProt P08684). In words: Inhibition of CYP3A4 in human liver microsomes using midazolam as substrate assessed as reduction in substrate hydroxylation incubated for 30 mins in presence of beta-NADPH measured by LC-MS/MS analysis. The data set is classed as ADME, Microsome. The procedure, abridged: as §2
T3 sequence (P08684 whole entry): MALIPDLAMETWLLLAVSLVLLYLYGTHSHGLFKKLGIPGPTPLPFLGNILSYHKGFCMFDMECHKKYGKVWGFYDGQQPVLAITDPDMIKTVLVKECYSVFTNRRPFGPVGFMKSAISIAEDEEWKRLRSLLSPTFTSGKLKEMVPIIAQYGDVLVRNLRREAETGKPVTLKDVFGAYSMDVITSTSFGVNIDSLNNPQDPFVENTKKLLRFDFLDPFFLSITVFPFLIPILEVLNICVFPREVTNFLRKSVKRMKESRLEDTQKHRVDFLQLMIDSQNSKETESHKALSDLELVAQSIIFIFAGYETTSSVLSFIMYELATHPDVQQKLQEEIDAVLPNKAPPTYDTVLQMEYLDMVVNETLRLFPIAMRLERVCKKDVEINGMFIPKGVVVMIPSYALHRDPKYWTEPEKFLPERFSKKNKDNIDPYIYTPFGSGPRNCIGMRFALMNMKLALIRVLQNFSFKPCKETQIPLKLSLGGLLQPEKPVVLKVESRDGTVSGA
The nature of data set [6]: Drug uptake in rat Red blood cells at 60 mins by LC-MS/MS analysis. The data set is classed as ADME, cell-based. To be noted: erythrocyte, 1 h. The procedure, abridged: (§3)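 Pooled fresh whole blood (≥3 male and 3 female human, beagle dog or rat donors) spiked to 200 ng/mL. Incubated ~37 °C on rotary mixer over 0–120 min. Hematocrit determined. Blood and plasma analysed by LC–MS/MS. Blood/plasma ratio = Cb/C. Cell association = {[C(1 − H)]/Cb} × 100. Values at 60 min, mean of two independent measurements.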

The target of data set [7] is T4, Cytochrome P450 2E1 (Homo sapiens, UniProt P05181). In words: Inhibition of CYP2E1 in human liver microsomes using chlorzoxazone as substrate assessed as reduction in substrate hydroxylation incubated for 30 mins in presence of beta-NADPH measured by LC-MS/MS analysis. Type of data set: ADME, Microsome. The essentials:
as §2

A short description of data set [8]: Drug uptake in human red blood cells at 60 mins by LC-MS/MS analysis. Type of data set: ADME, cell-based. To be noted: erythrocyte, 1 h. The procedure, abridged:
as §3

For data set [9], the target named is T4, Cytochrome P450 2E1. Briefly: Inhibition of CYP2E1 in human liver microsomes using chlorzoxazone as substrate assessed as reduction in substrate hydroxylation incubated for 5 mins in presence of beta-NADPH measured by LC-MS/MS analysis. Type of data set: ADME, Microsome. The procedure, abridged: as §2
The target in data set [10] is Cytochrome P450 2D6 (Homo sapiens, UniProt P10635). In words: Inhibition of CYP2D6 in human liver microsomes using bufuralol as substrate assessed as reduction in substrate hydroxylation incubated for 5 mins in presence of beta-NADPH measured by LC-MS/MS analysis. The data set is classed as ADME, Microsome. The procedure, abridged:
as §2

Data set [11] has as its target T5, Cytochrome P450 1A2 (Homo sapiens, UniProt P05177). Briefly: Inhibition of CYP1A2 in human liver microsomes using as phenacetin substrate assessed as reduction in O-deethylation of phenacetin incubated for 5 mins in presence of beta-NADPH by LC-MS/MS analysis. Type of data set: ADME, Microsome. The essentials:
as §2

In data set [12] the target is T6, Cytochrome P450 2C8 (Homo sapiens, UniProt P10632). Briefly: Inhibition of CYP2C8 in human liver microsomes using paclitaxel as substrate assessed as reduction in substrate hydroxylation incubated for 30 mins in presence of beta-NADPH measured by LC-MS/MS analysis. Type of data set: ADME, Microsome. The essentials: as §2
T6 sequence (P10632 whole entry): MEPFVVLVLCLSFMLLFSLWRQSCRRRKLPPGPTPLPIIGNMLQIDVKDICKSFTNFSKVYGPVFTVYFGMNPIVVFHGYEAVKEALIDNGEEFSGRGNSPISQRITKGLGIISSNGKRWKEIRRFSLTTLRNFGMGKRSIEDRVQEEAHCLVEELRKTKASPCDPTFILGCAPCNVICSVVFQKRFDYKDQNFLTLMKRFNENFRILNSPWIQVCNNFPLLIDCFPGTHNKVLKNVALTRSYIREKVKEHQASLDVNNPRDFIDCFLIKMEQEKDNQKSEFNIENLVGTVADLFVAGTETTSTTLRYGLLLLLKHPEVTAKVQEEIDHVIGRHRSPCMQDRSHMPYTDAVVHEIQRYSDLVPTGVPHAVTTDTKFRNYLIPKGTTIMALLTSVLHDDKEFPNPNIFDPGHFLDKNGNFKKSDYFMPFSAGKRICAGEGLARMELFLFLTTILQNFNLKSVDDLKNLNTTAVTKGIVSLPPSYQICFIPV
Data set [13] can be described thus: Stability in pooled and cryopreserved rat hepatocytes assessed as half life at 1 uM measured for 90 mins by LC-MS/MS analysis. The data set is classed as ADME, cell-based, Hepatocyte. The essentials:
(§4)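 Pooled cryopreserved rat or human hepatocytes, 0.5 million cells/mL, ~37 °C, peptide at 1 μM initial. Supernatants analysed by LC–MS/MS with peak height referenced to time zero. t1/2 = −0.693/slope of ln concentration vs time. Duplicate experiments. Testosterone, midazolam and 4-methylumbelliferone served as metabolic-competence controls.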

Data set [14] can be described thus: Stability in pooled and cryopreserved human hepatocytes assessed as half life at 1 uM measured for 90 mins by LC-MS/MS analysis. Type of data set: ADME, cell-based, Hepatocyte. The procedure, abridged:
as §4

Data set [15] addresses T1, Cytochrome P450 2C19. Briefly: Inhibition of CYP2C19 in human liver microsomes using (S)-mephenytoin as substrate assessed as reduction in substrate hydroxylation incubated for 5 mins in presence of beta-NADPH measured by LC-MS/MS analysis. Type of data set: ADME, Microsome. The procedure, abridged: as §2
The nature of data set [16]: Drug uptake in Beagle dog Red blood cells at 60 mins by LC-MS/MS analysis. Type of data set: ADME, cell-based, Canis lupus familiaris. To be noted: erythrocyte, 1 h. The essentials: as §3
The target of data set [17] is T5, Cytochrome P450 1A2. In words: Inhibition of CYP1A2 in human liver microsomes using as phenacetin substrate assessed as reduction in O-deethylation of phenacetin incubated for 30 mins in presence of beta-NADPH by LC-MS/MS analysis. The data set is classed as ADME, Microsome. The procedure, abridged: as §2
The nature of data set [18]: Stability in pooled and cryopreserved human hepatocytes assessed as intrinsic clearance measured per 10^6 cells at 1 uM measured for 90 mins by LC-MS/MS analysis. To be noted: read-out: CLH. Type of data set: ADME, cell-based, Hepatocyte. The procedure, abridged:
as §1

Data set [19] concerns the target T6, Cytochrome P450 2C8. In words: Inhibition of CYP2C8 in human liver microsomes using paclitaxel as substrate assessed as reduction in substrate hydroxylation incubated for 5 mins in presence of beta-NADPH measured by LC-MS/MS analysis. Type of data set: ADME, Microsome. The essentials:
as §2

Data set [20] addresses T2, Cytochrome P450 2A6. In words: Inhibition of CYP2A6 in human liver microsomes using coumarin as substrate assessed as reduction in substrate hydroxylation incubated for 5 mins in presence of beta-NADPH measured by LC-MS/MS analysis. Type of data set: ADME, Microsome. The essentials: as §2
Data set [21] deals with T3, Cytochrome P450 3A4. In words: Inhibition of CYP3A4 in human liver microsomes using testosterone as substrate assessed as reduction in substrate hydroxylation incubated for 30 mins in presence of beta-NADPH measured by LC-MS/MS analysis. The data set is classed as ADME, Microsome. The procedure, abridged:
as §2

Where a SMILES comes first, the peptide text is derived from it. [ ]: non-standard residue; d: D form. ξ: configuration not given here. ξDip = NC(C(=O)O)C(c1ccccc1)c1ccccc1

T4 sequence (P05181 whole entry): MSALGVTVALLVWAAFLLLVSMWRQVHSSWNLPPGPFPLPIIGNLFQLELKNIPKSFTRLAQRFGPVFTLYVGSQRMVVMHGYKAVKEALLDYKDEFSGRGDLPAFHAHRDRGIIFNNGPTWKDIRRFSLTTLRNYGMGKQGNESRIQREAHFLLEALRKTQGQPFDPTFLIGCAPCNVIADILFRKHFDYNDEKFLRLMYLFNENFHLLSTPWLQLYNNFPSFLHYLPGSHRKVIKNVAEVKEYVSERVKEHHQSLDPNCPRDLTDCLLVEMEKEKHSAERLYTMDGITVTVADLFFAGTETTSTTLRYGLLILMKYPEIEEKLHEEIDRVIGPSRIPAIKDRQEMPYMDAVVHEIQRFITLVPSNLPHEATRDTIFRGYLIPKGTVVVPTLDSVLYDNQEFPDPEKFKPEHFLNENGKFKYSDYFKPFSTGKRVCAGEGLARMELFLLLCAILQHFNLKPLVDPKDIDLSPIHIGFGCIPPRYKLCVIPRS
T2 sequence (P11509 whole entry): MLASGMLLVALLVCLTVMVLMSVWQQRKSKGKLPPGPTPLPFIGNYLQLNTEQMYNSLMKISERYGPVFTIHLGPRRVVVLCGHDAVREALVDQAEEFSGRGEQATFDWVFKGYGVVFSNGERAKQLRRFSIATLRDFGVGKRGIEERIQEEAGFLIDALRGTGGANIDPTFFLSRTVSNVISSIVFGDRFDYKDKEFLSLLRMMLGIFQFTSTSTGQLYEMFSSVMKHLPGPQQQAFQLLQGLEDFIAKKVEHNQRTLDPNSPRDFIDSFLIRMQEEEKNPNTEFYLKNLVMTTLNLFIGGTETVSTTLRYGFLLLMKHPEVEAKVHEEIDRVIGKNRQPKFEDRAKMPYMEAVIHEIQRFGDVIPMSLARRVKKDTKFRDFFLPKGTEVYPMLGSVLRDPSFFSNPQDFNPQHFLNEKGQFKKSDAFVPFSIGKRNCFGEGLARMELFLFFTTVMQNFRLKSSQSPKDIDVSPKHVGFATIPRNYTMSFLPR
T5 sequence (P05177 whole entry): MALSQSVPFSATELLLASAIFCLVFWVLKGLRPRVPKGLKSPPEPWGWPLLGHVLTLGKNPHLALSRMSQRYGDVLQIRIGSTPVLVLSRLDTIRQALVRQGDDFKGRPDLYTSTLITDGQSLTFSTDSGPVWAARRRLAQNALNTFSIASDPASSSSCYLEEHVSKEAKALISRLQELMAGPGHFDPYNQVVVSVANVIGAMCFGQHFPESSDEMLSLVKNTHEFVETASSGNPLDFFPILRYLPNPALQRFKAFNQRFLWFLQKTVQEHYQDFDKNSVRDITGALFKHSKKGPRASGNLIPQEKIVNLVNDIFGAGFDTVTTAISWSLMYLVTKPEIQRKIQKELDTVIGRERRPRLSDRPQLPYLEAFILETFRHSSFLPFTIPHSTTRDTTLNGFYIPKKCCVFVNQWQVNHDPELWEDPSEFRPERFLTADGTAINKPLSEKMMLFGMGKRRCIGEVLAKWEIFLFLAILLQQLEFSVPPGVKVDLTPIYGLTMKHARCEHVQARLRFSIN
Cytochrome P450 2D6, sequence (P10635 whole entry): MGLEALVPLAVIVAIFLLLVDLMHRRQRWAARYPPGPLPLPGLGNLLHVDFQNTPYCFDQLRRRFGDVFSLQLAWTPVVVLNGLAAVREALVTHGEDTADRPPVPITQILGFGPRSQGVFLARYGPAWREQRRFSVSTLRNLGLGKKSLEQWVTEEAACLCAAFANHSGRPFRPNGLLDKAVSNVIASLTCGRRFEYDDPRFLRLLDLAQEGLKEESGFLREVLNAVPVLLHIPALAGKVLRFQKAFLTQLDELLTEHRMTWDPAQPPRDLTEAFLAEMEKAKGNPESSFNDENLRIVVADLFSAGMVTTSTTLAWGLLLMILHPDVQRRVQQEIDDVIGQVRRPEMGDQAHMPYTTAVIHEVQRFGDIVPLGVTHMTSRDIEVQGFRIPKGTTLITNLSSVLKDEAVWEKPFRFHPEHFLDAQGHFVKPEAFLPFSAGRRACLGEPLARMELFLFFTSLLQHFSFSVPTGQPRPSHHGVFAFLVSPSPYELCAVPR

Turning to `NCCCC[C@H](NC(=O)C(NC(=O)[C@H](Cc1c[nH]c2ccccc12)NC(=O)[C@H](CCCCN)NC(=O)[C@H](CCCCN)NC(=O)[C@H](Cc1c[nH]c2ccccc12)NC(=O)[C@H](Cc1c[nH]c2ccccc12)NC(=O)[C@H](CCCCN)NC(=O)[C@@H](N)CCCCN)C(c1ccccc1)c1ccccc1)C(N)=O` (stereo partly specified) (H-KKWWKKW[ξDip]K-NH2), the hepatocyte CLint at 1 µM in data set [1] was found to be 20 µL/min/1e6 cells; in [18], 22 µL/min/1e6 cells. For the same compound, the IC50 (as a rule, the concentration that inhibits the measured activity by half) is more than 100 µM in [2]; 8.7 µM in data set [3]; 26.3 µM in [4]; 63.7 µM in data set [5]; 30 µM in data set [7]; 30.9 µM in data set [9]. Besides, the IC50 is 21.9 µM in [10]; 37.9 µM in data set [11]; 7.9 µM in data set [12]; 23.3 µM in data set [15]; more than 100 µM in [17]; 10.2 µM in data set [19]. In addition, the IC50 came to 7 µM in data set [20] and 12.1 µM in data set [21]. Moreover, the figures for the Drug uptake in data set [6], in data set [8] and in data set [16] were 44%, 27% and 76%, respectively. Also, the half-life (as a rule, the time needed for the level to fall by half in the phase considered) at 1 µM in [13] was determined as 1.18 h; in data set [14], 1.07 h.
